Compounds with a hit are over-represented: about 1.5% of the library has one in this group of screens.
HDAC3 inhib: blocks human histone deacetylase 3 | O15379 | recombinant HDAC3, fluorogenic peptide/trypsin coupled, fluorescence | inhibition, % at 8.3 µM | hit rate 0.15% among 320,000; in the data active = inhibition above about 26%, passing the limit was not always enough
LANA-H2B inh: blocks KSHV LANA binding to histone H2A/H2B | Q9QR71 | cell-free LANA-H2A/H2B peptide, fluorescence polarization | inhibition, % (no concentration beside the values) | hit rate 0.6% among 320,000 | AID 2629; in the data active = inhibition mostly above about 10%, no sharp cut-off; inactive = mostly below about 6.7%
DSG3 Ab inh: blocks pemphigus antibody binding to human desmoglein-3; hit rate 0.48% among 310,000; AID 588358; binding (percent of control), % at 10 µM; P32926; DSG3-coupled beads, scFv-anti-DSG3-GFP binding, flow cytometry; active compounds read low;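 active = binding more than 3 SD below its plate's average and above zero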;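 note: hits lower antibody fragment binding to DSG3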
T cell HTS: modulates CD8 T cell binding to vesicles | 2C CD8+ T cell-vesicle binding, flow cytometry; active compounds read low | response (vesicle binding), % at 7 µM | hit rate 0.068% among 330,000;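 active = response, share of CD8 T cells binding vesicles, and their 90th percentile fluorescence all below set limits, cut at about 80% in these data, passing the limit was not always enough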;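 note: values below 100% mean blocked vesicle binding to the CD8+ T cells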
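Assay system – 2C mouse CD8+ T cells · Also added – QL9-loaded Drosophila micro-vesicles · Timing – Cell–vesicle co-incubation 1.5 h at 37 °C, staining 20 min on ice · Signal – flow cytometry of vesicle-bound cells · Measure – percent CD8+ FL2 mean versus row control · Controls – Peptide-free naked vesicles (low) and QL9 vesicles with 0.7% DMSO vehicle (high)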
Arrestin-AP2 inh: blocks beta-arrestin peptide binding to AP2 adaptin | AID 504490 | hit rate 0.31% among 340,000 | inhibition, % at 10 µM | FITC-arrestin peptide / GST-AP2 beads, flow cytometry; AP2 beta2 appendage carries R879A mutation;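 active = inhibition above a set limit, near 3 SD of compounds lacking own fluorescence, cut at about 54% in these data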;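 note: plate controls were DMSO wells for no effect and 5 µM unlabelled arrestin peptide for full effect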
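System: GST-AP2 R879A glutathione beads. Medium: PBS with 0.05% Tween 20 and 0.1% BSA. Also added: FITC-arrestin peptide, 50 nM. Incubation: 12 min plus 1 h, RT. Measured by: high-throughput flow cytometry of beads, ex 488, em 535 nm. Evaluation: percent drop in bead-associated FITC signal.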
An asterisk follows results filed as active; i = inactive; ? = inconclusive; / = not tested or not shown; + = active, no number.

SMILES	HDAC3 inhib	LANA-H2B inh	DSG3 Ab inh	T cell HTS	Arrestin-AP2 inh
COC(=O)Cn1c(C(F)(F)F)nc2ccccc21	0	1	99	251	-3
COC(=O)c1ccc(CNC(=O)CN2C(=O)NC(Cc3ccccc3)(c3ccccc3)C2=O)cc1 (stereo not drawn)	/	/	98	/	/
O=C(Cc1ccccn1)c1ccncc1	/	/	116	/	5
COc1ccc(N2CCN(C(=O)C3CCCN(S(=O)(=O)c4ccc(F)cc4)C3)CC2)cc1 (stereo not drawn)	-2	4	105	363	-2
Cn1c(=O)[nH]c(=O)c2c1nc(N1CCNCC1)n2Cc1cccc2ccccc12	3	18*	105	213	3
O=C(NC1CCOC1=O)c1ccccc1 (stereo not drawn)	/	/	105	/	1
Cc1ccc[n+](-c2nc([O-])sc2C=O)c1	-3	29*	97	124	-5
Cc1ccccc1C(=O)Nc1ccccc1N1CCCCC1	11	-3	105	232	1
CCOc1ccccc1N	0	23*	101	575	4
CC(C)N1CC=C2C(C#N)=C(N)C(C#N)(C#N)[C@H](c3ccoc3)[C@H]2C1	?	19	/	556	/
O=C(O)Cc1ccc(NC(=O)COc2ccc3ccccc3c2)cc1	-6	0	103	153	-11
Oc1c(N=NC(=S)Nc2ccccc2F)c2ccccc2n1Cc1ccc(Cl)cc1	-1	21*	92	356	4
O=C(NCc1ccccc1)C1CCC(=O)N(CCCN2CCCC2=O)C1 (stereo not drawn)	0	1	98	248	14
Cn1nc(-c2ccc(Cl)cc2)c2cc(C(=O)N3CCN(c4ccccn4)CC3)sc21	-2	1	-3.6*	367	16
CC(C)(C)c1[nH]nc2c1C(c1ccc(OC(=O)c3ccco3)cc1)C(C#N)=C(N)O2 (stereo not drawn)	54*	6	98	250	-4
O=C1c2c(O)cccc2Cc2cccc(O)c21	7	3	64*	236	8
O=C1c2ccccc2C(=O)c2c(NCc3cccnc3)cccc21	1	-3	104	246	6
O=C(CCN1C(=O)/C(=C\c2ccccc2)SC1=S)NNC(=O)c1cccnc1	5	0	72*	165	18
O=C(NCc1cccnc1)C1CCN(S(=O)(=O)c2cc(Cl)ccc2Cl)CC1	-7	-4	102	448	24
C[C@H]1CN([C@@H](C)CO)C(=O)CCCn2cc(nn2)CO[C@@H]1CN(C)C(=O)Nc1ccc(N2CCCCC2)cc1	/	/	101	/	/
O=C(N/N=C/c1ccccc1[N+](=O)[O-])c1ccc2nc[nH]c2c1	96*	4	113	i	2
COc1ccc(C(=O)NCCc2ccc(C(F)(F)F)cc2)cc1S(=O)(=O)N1CCOCC1	1	-3	104	214	1
Cc1cc[n+](-c2[nH]c(=O)sc2/C=N/N=C(\[O-])c2ccncc2)cc1	-8	-4	/	347	2
COc1ccc(C(=O)n2nnc3ccccc32)cc1Br	96*	6	108	584	11
COc1cc2ccccc2cc1C(=O)Nc1nccs1	-4	20*	102	806	4
SMILES	HDAC3 inhib	LANA-H2B inh	DSG3 Ab inh	T cell HTS	Arrestin-AP2 inh
COC(=O)c1ccccc1NC(=O)CSc1nc(N)cc(=O)[nH]1	0	3	56*	285	1
Cc1c2ccccc2cc[n+]1CCCS(=O)(=O)[O-]	0	-2	103	171	-9
CCN1C(=O)[C@H]2[C@@H](c3ccc(C(F)(F)F)cc3)N[C@]3(CCCN(Cc4ccc(F)cc4)C3=O)[C@H]2C1=O	/	/	107	/	/
Cc1ccc(Cc2c(C)nc3nc(SCC(=O)NCCCN4CCCCCC4)nn3c2C)cc1	33*	1	/	260	/
COc1cc2c3c(c1)C1(C(=O)N3C(C)(C)C=C2C)C(C#N)=C(N)Oc2cc(C)oc(=O)c21 (stereo not drawn)	/	60*	97	/	-3
COc1cc([N+](=O)[O-])ccc1N1C(=O)CC(Sc2nccc(C)n2)C1=O (stereo not drawn)	6	15*	103	205	26
CCOC(=O)c1cnc2ccccc2c1Nc1ccc2c(c1)OCCO2	-10	16*	101	197	21
COc1ccc(C(=O)n2nnc3ccccc32)cc1OC	70*	-1	/	375	0
CCCC(C)c1nnc(NC(=O)CCS(=O)(=O)Cc2ccccc2)s1 (stereo not drawn)	2	6	93	194	-5
C/C(=N\N=C(N)N)c1ccc(C)c(C)c1	-4	15*	102	636	-8

Screening results deposited in PubChem by several laboratories.
